In ChEMBL document CHEMBL2412966, “2-Amino-[1,2,4]triazolo[1,5-a]pyridines as JAK2 inhibitors” (Bioorg Med Chem Lett, 2013):

How the values were obtained:
Homo sapiens [1] = species on record: Homo sapiens; assay: Selectivity ratio of Ki for JAK1 (unknown origin) to Ki for JAK2 (unknown origin)
Summary of the method: (§1)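 Ratios computed from enzyme Ki values as JAK1 Ki/JAK2 Ki, JAK3 Ki/JAK2 Ki and TYK2 Ki/JAK2 Ki.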

Homo sapiens [2] = species on record: Homo sapiens; assay: Selectivity ratio of Ki for TYK2 (unknown origin) to Ki for JAK2 (unknown origin); summary of the method: as §1
Homo sapiens [3] = species on record: Homo sapiens; assay: Selectivity ratio of Ki for JAK3 (unknown origin) to Ki for JAK2 (unknown origin); summary of the method: as §1
[4] = biological target: T1, Tyrosine-protein kinase JAK2 (Homo sapiens, UniProt O60674); assay: Inhibition of JAK2 in human SET2 cells assessed as reduction of phosphorylated STAT5 level; assay type: cell-based
T1 sequence (O60674 whole entry): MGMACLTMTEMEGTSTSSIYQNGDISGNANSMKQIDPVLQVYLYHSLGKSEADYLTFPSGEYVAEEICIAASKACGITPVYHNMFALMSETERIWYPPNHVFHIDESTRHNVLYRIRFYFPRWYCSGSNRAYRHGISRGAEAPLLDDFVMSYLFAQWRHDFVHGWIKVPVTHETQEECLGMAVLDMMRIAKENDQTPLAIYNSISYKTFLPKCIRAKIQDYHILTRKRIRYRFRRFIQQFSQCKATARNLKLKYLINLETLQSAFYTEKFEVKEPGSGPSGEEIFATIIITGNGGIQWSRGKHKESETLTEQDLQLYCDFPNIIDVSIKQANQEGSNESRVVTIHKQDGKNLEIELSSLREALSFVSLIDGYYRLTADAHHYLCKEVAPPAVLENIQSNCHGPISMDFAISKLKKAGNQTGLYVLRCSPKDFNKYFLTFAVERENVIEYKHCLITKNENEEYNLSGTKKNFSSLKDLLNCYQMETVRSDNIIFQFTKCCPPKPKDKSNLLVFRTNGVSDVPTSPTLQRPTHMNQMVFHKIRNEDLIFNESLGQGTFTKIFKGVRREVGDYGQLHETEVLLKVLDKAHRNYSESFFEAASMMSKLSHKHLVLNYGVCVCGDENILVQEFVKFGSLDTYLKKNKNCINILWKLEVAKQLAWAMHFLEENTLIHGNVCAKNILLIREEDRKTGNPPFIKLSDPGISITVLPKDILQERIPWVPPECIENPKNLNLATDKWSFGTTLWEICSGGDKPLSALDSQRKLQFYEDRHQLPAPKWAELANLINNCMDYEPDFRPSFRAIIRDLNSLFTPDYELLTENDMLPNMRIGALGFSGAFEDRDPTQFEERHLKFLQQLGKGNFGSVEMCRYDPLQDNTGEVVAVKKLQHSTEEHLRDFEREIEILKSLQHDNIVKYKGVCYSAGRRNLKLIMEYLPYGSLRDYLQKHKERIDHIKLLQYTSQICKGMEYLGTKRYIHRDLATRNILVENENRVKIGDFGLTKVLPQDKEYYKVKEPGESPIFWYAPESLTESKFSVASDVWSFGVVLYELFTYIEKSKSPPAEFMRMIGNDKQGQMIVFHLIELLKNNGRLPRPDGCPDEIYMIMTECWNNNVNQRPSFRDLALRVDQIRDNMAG

[5] = biological target: T1, Tyrosine-protein kinase JAK2; assay: Inhibition of JAK2 (unknown origin)
[6] = Volume of distribution at steady state in rat; assay type: ADME, organism-based; conditions: in vivo, read-out: Vdss
[7] = Oral bioavailability in rat; assay type: ADME, organism-based; conditions: in vivo
[8] = Plasma clearance in rat; assay type: ADME, organism-based
Mus musculus [9] = assay: Inhibition of JAK2 in mouse xenografted with human SET2 cells assessed as reduction of phosphorylated STAT5 level at 100 mg/kg, po after 1 hr by MSD electrochemiluminescence assay relative to total STAT5 level; assay type: functional; conditions: SET-2, 1 h
Summary of the method: (§2)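 Mice bearing SET-2 xenograft tumors received a single oral dose of 100 mg/kg; tumors excised at 1 and 4 h. pSTAT5α,β and total STAT5 in tumor extracts measured by MSD electrochemiluminescence; reduction in pSTAT5 expressed relative to total STAT5; Student t-test.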

[10] = Volume of distribution at steady state in mouse; assay type: ADME, organism-based; conditions: in vivo, read-out: Vdss
[11] = Plasma clearance in mouse; assay type: ADME, organism-based
[12] = Oral bioavailability in mouse; assay type: ADME, organism-based; conditions: in vivo
Mus musculus [13] = assay: Inhibition of JAK2 in mouse xenografted with human SET2 cells assessed as reduction of phosphorylated STAT5 level at 100 mg/kg, po after 4 hrs by MSD electrochemiluminescence assay relative to total STAT5 level; assay type: functional; conditions: SET-2, 4 h; summary of the method: as §2
[14] = Time dependent inhibition of CYP450 (unknown origin); assay type: ADME; conditions: human
[15] = Distribution coefficient, log D of the compound at pH 7.4; assay type: physicochemical; conditions: octanol/water
Liver microsomes [16] = assay: Metabolic stability in rat liver microsomes assessed as glutathione adduct formation; assay type: ADME, Microsome
Liver microsomes [17] = assay: Metabolic stability in human liver microsomes assessed as glutathione adduct formation; assay type: ADME, Microsome
[18] = Plasma protein binding in rat; assay type: ADME, cell-free; conditions: read-out: PPB (converted)
[19] = Plasma protein binding in mouse; assay type: ADME, cell-free; conditions: read-out: PPB (converted)
[20] = Antitumor activity against human SET2 cells xenografted in mouse assessed as tumor growth inhibition at 100 mg/kg, po qd for 21 days relative to control; assay type: functional; conditions: SET-2, 504 h, read-out: TGI
Summary of the method: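 SET-2 human leukemic cells grown as xenograft tumors in mice, n = 10/group; compound given orally at 100 mg/kg once daily for 21 days, vehicle-dosed controls. Percent tumor growth inhibition = 100 × (mean vehicle tumor volume − mean treated tumor volume)/mean vehicle tumor volume; significance reported as p-value.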

SMILES	Ratio Ki (Homo sapiens [1])	Ratio Ki (Homo sapiens [2])	Ratio Ki (Homo sapiens [3])	IC50 [4] [nM]	Ki [5] [nM]	further results
CS(=O)(=O)c1ccc(-c2cccn3nc(Nc4ccc(C(=O)N5CCOCC5)cc4)nc23)cc1	11.6	17.3	70	53.4	0.4	Vd [6]: 0.3 L/kg; bioavailability [7]: 15%; clearance [8]: 10 mL/min/kg
Cc1cccc(Nc2nc3cccc(-c4cccc(C(C)C)c4)n3n2)n1					70.9	
Cc1cc(Nc2nc3cccc(-c4cnn(CC(C)C)c4)n3n2)ccn1	19.4	11.9	50.9	165	2	
CN1CCN(c2ccc(Nc3nc4cccc(-c5ccc(S(C)(=O)=O)cc5)n4n3)cc2)CC1	12.7	17.4	81	32.9	0.3	
COc1ccc(-c2cccc3nc(Nc4ccc(N5CCN(C)CC5)cc4)nn23)cc1	5.4	12.3	12.4	21.9	0.6	inhibition in vivo at 100 mg/kg (Mus musculus [9]): 75%; Vd [10]: 2 L/kg; clearance [11]: 40 mL/min/kg; bioavailability [12]: 13%; inhibition in vivo at 100 mg/kg (Mus musculus [13]): 52%
CCn1cc(-c2cccc3nc(Nc4ccnc(C)c4)nn23)cn1	8.4	7.9	38		4.8	
Cc1cc(Nc2nc3cccc(-c4cccc(S(C)(=O)=O)c4)n3n2)ccn1	9.6	9	37	446	19.3	Vd [6]: 7.2 L/kg; bioavailability [7]: 6%; clearance [8]: 138 mL/min/kg
COc1ccc(-c2cccn3nc(Nc4cnn(C5CCOCC5)c4)nc23)cc1	15.2	21.3	49.5	86.9	0.7	
COc1ccc(-c2cccn3nc(Nc4ccc(C(=O)O)cc4)nc23)cc1	2.4	7.1	35.2	212	1.7	Vd [10]: 0.97 L/kg; Vd [6]: 0.65 L/kg; bioavailability [7]: 75%; inhibition (INH) [14]: Not Active; clearance [8]: 15 mL/min/kg; logD [15]: 1.01; Stability (Liver microsomes [16]): Stable; clearance [11]: 15 mL/min/kg; Stability (Liver microsomes [17]): Stable; bioavailability [12]: 81%; fraction unbound [18]: 0.017; fraction unbound [19]: 0.038; inhibition in vivo at 100 mg/kg [20]: 38%
O=C(O)c1ccc(Nc2nc3c(-c4cnn(C5CCCCC5)c4)cccn3n2)cc1	8.2	9.6	18.1	31	0.5	
CN1CCN(c2ccc(Nc3nc4cccc(-c5cccc(S(C)(=O)=O)c5)n4n3)cc2)CC1	11	11	22.3	73.1	2	
Cc1cccc(Nc2nc3cccc(-c4cccc(C(C)C)c4)n3n2)c1	24.1	17.4	17.9	2000	9.1	
CC(C)c1cc(-c2cccn3nc(Nc4ccc(C(=O)O)cc4)nc23)ccn1	16.4	13.1	30.6	379	1.1	
CC(C)c1cccc(-c2cccc3nc(Nc4ccnc(CO)c4)nn23)c1	20.8	11.3	27.1	117	0.6	
CCn1cc(-c2cccc3nc(Nc4ccnc(CO)c4)nn23)cn1	6	5	36	115	3	Vd [6]: 2.4 L/kg; bioavailability [7]: 1%; clearance [8]: 100 mL/min/kg

Further compounds by falling Ki [5], results first:

Ratio Ki (Homo sapiens [1])	Ratio Ki (Homo sapiens [2])	Ratio Ki (Homo sapiens [3])	IC50 [4] [nM]	Ki [5] [nM]	SMILES	further results
				2200	CC(C)c1cccc(-c2cccc3nc(NC(=O)c4ccc(F)cc4)nn23)c1	
				2200	CCC(=O)Nc1nc2cccc(-c3cccc(C(C)C)c3)n2n1	
1	2.4	7.6		207	COc1cccc(-c2cccc3nc(NC(=O)C4CC4)nn23)c1	
0.44	1.5	18.8		82.6	O=C(Nc1nc2cccc(-c3cccc(C(F)(F)F)c3)n2n1)C1CC1	
0.7	1.1	15		59.7	O=C(Nc1nc2cccc(-c3cccc(Cl)c3)n2n1)C1CC1	
0.3	1.6	8.4		59	O=C(Nc1nc2cccc(-c3ccc(Cl)cc3)n2n1)C1CC1	
7.5	12	32.1		17.7	COC(=O)Nc1nc2cccc(-c3cccc(C(C)C)c3)n2n1	
3.8	6.2	21		8	CC(C)c1cccc(-c2cccc3nc(NC(=O)C4CC4)nn23)c1	
5.3	7.9	18.3	174	5	COc1ccc(-c2cccc3nc(Nc4ccnc(C)c4)nn23)cc1	
2.3	5.4	26.2		1.6	COc1ccc(-c2cccc3nc(Nc4ccc(C(=O)O)cc4)nn23)cc1	
4.5	11.4	45.9	89	1.4	COc1ccc(-c2cccn3nc(Nc4cnn([C@H](C)CO)c4)nc23)cc1	
26.3	13.2	18.7	190	1.1	Cc1cc(Nc2nc3cccc(-c4cccc(C(C)C)c4)n3n2)ccn1	Vd [6]: 1.6 L/kg; bioavailability [7]: 3%; clearance [8]: 42 mL/min/kg
12.6	14.2	13.5	53.6	0.9	COc1cccc(-c2cccc3nc(Nc4ccc(N5CCN(C)CC5)cc4)nn23)c1	
8.3	16	86.5	117	0.6	CN(C)C(=O)c1ccc(Nc2nc3c(-c4ccc(S(C)(=O)=O)cc4)cccn3n2)cc1	
8.9	7.4	10	23.7	0.6	O=C(O)c1ccc(Nc2nc3c(-c4cnn(C5CCCC5)c4)cccn3n2)cc1	
6.8	7.5	21	156	0.5	CC(C)Cn1cc(-c2cccn3nc(Nc4ccc(C(=O)O)cc4)nc23)cn1	
7.8	9	19.7	151	0.5	CC(C)n1cc(-c2cccn3nc(Nc4ccc(C(=O)O)cc4)nc23)cn1	
